Compound activity deposited in PubChem by several laboratories.
A selection: hits, their analogues and other compounds. The true share with any hit is near 11%.
D1 mod: D1 dopamine receptor (human) allosteric modulation; B-score at 10 µM; actives 5.9% (n = 58,000); HEK293 D1, CRE-luciferase, dopamine EC30 potentiation; actives deviate in either direction;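 active = luminescence count or its row- and column-corrected plate score outside the 99.7% band of the plate's sample wells, on either side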
SF-1 act: SF-1 (human) activation; Q13285; CHO-K1 Gal4-SF-1 LBD luciferase reporter; % increase over DMSO SF-1-specific signal; activation, % at 10 µM; actives 1.9% (n = 65,000);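 active = activation above the mean activation of all tested compounds plus 3 SD, cut at about 50% in these data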
Target sequence (Q13285 whole entry, looked up, the tested form may be a part): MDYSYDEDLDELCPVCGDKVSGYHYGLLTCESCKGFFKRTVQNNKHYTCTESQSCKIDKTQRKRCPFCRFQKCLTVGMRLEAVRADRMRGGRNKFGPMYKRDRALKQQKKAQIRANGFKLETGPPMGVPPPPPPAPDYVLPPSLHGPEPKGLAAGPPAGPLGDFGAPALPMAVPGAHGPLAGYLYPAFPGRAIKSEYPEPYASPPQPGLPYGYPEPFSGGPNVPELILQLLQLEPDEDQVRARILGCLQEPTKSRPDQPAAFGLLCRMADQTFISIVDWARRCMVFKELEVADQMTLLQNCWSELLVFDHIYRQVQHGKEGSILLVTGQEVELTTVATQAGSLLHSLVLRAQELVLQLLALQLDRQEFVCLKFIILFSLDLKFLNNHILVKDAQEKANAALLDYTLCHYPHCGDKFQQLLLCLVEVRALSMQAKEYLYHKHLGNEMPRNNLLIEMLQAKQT
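System: CHO-K1 cells with Gal4–hSF-1 LBD chimera plus Gal4-driven luciferase; quantity: 4,000 CHO-K1 cells per well; compound: one dose, 10 µM compound, 1% DMSO; times: 20 h compound treatment, 37 °C; measured by: SteadyLite luciferase luminescence; read-out: percent activation versus DMSO; benchmarks: DMSO and mock-transfected background; replicates: one test per compound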
mHtt clearance: mutant huntingtin protein clearance; inhibition, % at 1.5 µM; HeLa Exon1htt(103Q)mCFP, aggregate imaging; zero = plate's median compound well; actives 0.42% (n = 47,000); AID 853;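 active = inhibition of aggregate fluorescence above about 70%, also judged a hit by eye on the cell image, limit read from the data, passing the limit was not always enough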;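 note: cells exposed to compound for three days before fixation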
M1 agonist: activates the M1 muscarinic receptor; B-score at 10 µM; actives 3% (n = 64,000); CHO-M1 cells, Fluo-4 calcium fluorescence, agonist mode; active compounds read high;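 active = fluorescence rise, raw or as B-score row- and column-corrected plate score, outside the 99.7% band of its plate's samples, either direction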
M1 antag: M1 muscarinic receptor (rat) antagonism | B-score at 10 µM | actives 3.4% (n = 64,000) | P08482 | CHO-M1 cells, Fluo-4 calcium, ACh EC80 antagonist mode; active compounds read low;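 active = calcium fluorescence response, raw or row-and-column corrected B-score, differing from the plate sample mean either way at a set confidence level, mostly lower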
RORA act: activates the human nuclear receptor RORA; CHO-K1 Gal4-RORA LBD luciferase reporter, luminescence; percent increase over mock-subtracted basal signal; activation, % at 10 µM; AID 560; P35398; actives 1.5% (n = 65,000);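 active = activation above the mean of all tested compounds plus 3 SD, cut at about 49% in these data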;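 note: 0% = DMSO-treated RORA cells and 100% = added signal equal to DMSO minus mock-transfected cells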
D1 mod confirm: D1 receptor (human) allosteric modulation, confirmed | shares compounds with D1 mod | HEK293 D1 CRE-luciferase, dopamine EC30 potentiation; active compounds read high | luminescence at 10 µM | actives 88% (n = 2,200) | AID 642;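 active = luminescence in either of two replicates above the same-plate mean plus 3 SD of the low-dose dopamine control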
D1 no dopamine: activates D1 CRE-luciferase signal without dopamine present. shares compounds with D1 mod. actives 0.8% (n = 1,900). HEK293 D1 CRE-luciferase, luminescence, no dopamine; active compounds read high. AID 646. luminescence at 10 µM; in the data active = luminescence above about 3900
Isoprot counter: counter-screen for D1 modulators: isoproterenol response in HEK293 cells | actives 63% (n = 2,200) | shares compounds with D1 mod | HEK293 D1 CRE-luciferase, isoproterenol EC30 counter-screen | calls only at 10 µM;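 active = luminescence in either replicate above plate mean of wells with a partly effective reference agonist dose plus 3 SD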;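 note: isoproterenol raises cAMP through native beta-adrenoceptor Gs so signal bypasses D1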
Starred values were filed as active, the others as inactive; i = inactive; · = not tested or not shown; + = active, no number.

SMILES	D1 mod	SF-1 act	mHtt clearance	M1 agonist	M1 antag	RORA act	D1 mod confirm	D1 no dopamine	Isoprot counter
COCCn1c(C)cc(C(=O)CSc2nc3ccccc3c(=O)[nH]2)c1C	-0.577	8.4	-55.6	-1.21	-0.257	33.3	·	·	·
N#Cc1c2n(c3c(=O)n(Cc4ccc(Cl)cc4)cnc13)CCCC2	2.64*	3.5	·	-0.606	-0.259	1.6	10052*	1408	+
Nc1nc2n(n1)C(c1ccco1)CC(c1ccccc1)N2 (stereo unspecified)	13.5*	-6.7	25.1	-0.99	-1.64	8.3	20620*	1600	+
CCC(C)(C)NC(=O)CN(C(=O)c1snc(C(N)=O)c1N)c1ccc2c(c1)OCCO2	6.58*	11.3	·	-1.73	-0.552	3.2	4748	1392	i
Cc1oc(-c2ccccc2)cc1C(=O)Nc1ccc(N(C)C)cc1	·	·	1.5	·	·	·	·	·	·
O=c1[nH]c(=O)n(Cc2ccco2)c2c1C(C(F)(F)F)(C(F)(F)F)N=C(Cc1ccccc1)N2	·	·	38.5	·	·	·	·	·	·
COC(=O)C1=C(C)NC(C)=C(C(=O)OC)C1c1cn(-c2ccccc2)nc1-c1ccco1	0.682	·	0.9	-0.0604	0.00635	·	·	·	·
CC(=O)C(=Nc1ccccc1Cl)NNc1ccc(Cl)cc1	·	·	50.8	·	·	·	·	·	·
Cc1ccc2c(c1)CCCN2C(=O)c1ccco1	·	·	40.8	·	·	·	·	·	·
COc1ccc(-c2csc(/C(C#N)=C(\O)CSc3nccn3C)n2)cc1OC	18.8*	41.8	·	1.14	0.952	6.1	18552*	1616	+
CCCCCn1c(CNC(=O)c2cccs2)nc2ccccc21	·	-9.1	·	0.045	0.193	-4.7	·	·	·
c1ccc2c(c1)nc(NCC1CCCO1)c1nnnn12 (stereo unspecified)	2.94*	37.0	·	-0.732	-0.464	-3.1	9992*	1484	i
CCOc1ncccc1C(=O)OCc1ccc(C(=O)OC)o1	8*	-6.2	·	0.128	-0.0311	7.3	16096*	1680	+
Cc1noc(NS(=O)(=O)c2ccc(N3Cc4ccccc4C3=O)cc2)c1C	6.58*	1.2	·	-0.426	-0.359	-18.5	15188*	1676	+
COc1cccc(-c2cc(C(=O)N3CCN(c4ncccn4)CC3)c3ccccc3n2)c1	0.0716	16.3	·	3.06	-1.87	-1.7	·	·	·
COc1ccc(Cc2nnn(CC(=O)O)n2)cc1	0.52	21.5	·	-2.01	1.2	-18.2	·	·	·
CCOc1ccc(CC(=O)C2C(=O)CCCC2=O)cc1OCC	4.28*	0.8	-13.7	-0.41	0.323	-6.3	10588*	1684	+
CCC(C)Nc1nc2c(c(=O)[nH]c(=O)n2C)n1CCC(C)C (stereo unspecified)	16.7*	7.4	-45.3	0.462	1.02	-2.1	18228*	1632	+
Cc1ccc(CNC(=O)CSc2nc(N3CCCCC3)nc(N3CCCCC3)n2)cc1	-0.0518	4.7	69.0	0.81	0.34	-28.9	·	·	·
COC(CN1C(=O)C(O)=C(C(C)=O)C1c1ccccn1)OC (stereo unspecified)	·	·	-34.9	·	·	·	·	·	·
CCOC(=O)Nc1nnc(-c2ccc(OC)c(OC)c2)s1	2.61	-4.5	-1.8	-0.0194	0.265	-3.3	·	·	·
COc1ccc(Br)cc1CNC(=O)CCN1C(=O)COc2ccccc21	3.63*	-17.2	·	0.5	0.0642	-37.3	6192*	·	i
Cc1occc1C(=O)Nc1ccccc1NC(=O)c1ccoc1C	0.484	19.5	31.5	-0.0621	0.622	-27.6	·	·	·
COc1cc2c(cc1OC)-c1cc(Nc3ccc4c(c3)OCCO4)nc(=O)n1CC2	24.1*	-12.6	49.9	-0.00161	-2.61	-35.6	13360*	1788	+
COC(=O)c1sc(=S)sc1C(=O)OC	3.29*	-7.0	·	-0.695	0.256	-26.7	8136*	1608	i
SMILES	D1 mod	SF-1 act	mHtt clearance	M1 agonist	M1 antag	RORA act	D1 mod confirm	D1 no dopamine	Isoprot counter
COC(=O)/C=c1/sc2n(c1=O)CCN=2	-0.148	-17.1	·	-0.363	0.203	-7.8	·	·	·
COc1cc(OC)cc(C(=O)N2CCN(C(=O)c3ccc(OC)c(OC)c3)CC2)c1	14*	-12.9	-32.6	2.29	0.315	0.0	19992*	1652	+
CCC(C)(C)n1c(=O)[nH]c2c(c1=O)CCC2	4.31*	-2.6	-29.5	-0.331	0.33	-5.3	6624	1544	i
CN(Cc1ccccc1)Cc1c(F)cccc1F	1.66	-16.9	·	0.436	-0.041	-19.8	·	·	·
Cn1c(=O)c2c(-c3ccccc3)n(C3CCCCC3)cc2n(C)c1=O	4.27	-10.1	·	0.0795	-0.176	-6.9	·	·	·
CCc1nc2scc(-c3ccccc3)c2c(=O)n1N	6.55*	-10.9	-13.7	-0.17	-0.00468	-14.3	14056*	1596	+
O=C1O/C(=C/C(=O)N2CCOCC2)c2ccccc21	·	·	49.2	·	·	·	·	·	·
N#Cc1cc2ccccc2nc1SCc1ccccn1	4.44*	66.7*	14.2	1.78	0.557	71.3*	8624*	·	+
COc1ccc(CONS(=O)(=O)c2ccc(NC(C)=O)cc2)cc1Cl	·	·	1.2	·	·	·	·	·	·
Cc1noc(C)c1CSc1ncnc2ccccc12	3.86*	-8.4	·	-0.0182	-0.303	-6.9	7560*	1844	i
CCOC(=O)C1=C(c2ccccc2)N2CCS(=O)(=O)N=C2S1	7.12*	7.3	-30.7	0.0354	0.766	-9.8	9940*	1656	i
COC(=O)c1sccc1-c1ccc(/C=N/OC(=O)c2ccccc2)o1	·	·	-4.5	·	·	·	·	·	·
Cc1ccccc1NC(=O)Cn1cnc2c(oc3ccccc32)c1=O	-0.53	8.6	·	-0.0762	0.299	-2.6	·	·	·
CCOC(=O)c1c(NC(=O)CN2CCOCC2)sc2c1CCCC2=O	5.44*	-6.4	·	0.0116	-1.31	-4.2	8480*	1768	+
Cn1c(=O)c2c(-c3ccccc3)n(N3CCOCC3)cc2n(C)c1=O	3.31*	-8.3	-17.9	0.987	0.833	-5.6	6320*	1616	i
CC(C)CN(C(=O)COC(=O)c1cc2c(s1)CCC2)C1CCS(=O)(=O)C1 (stereo unspecified)	-0.323	-12.7	·	0.0612	-0.57	23.3	·	·	·
C=C(C)CSc1nc2c(c(=O)[nH]c(=O)n2C)n1CCC(C)C	11.2*	-19.5	-57.5	1.04	0.024	-5.5	22496*	1732	+
O=C(COc1ccccc1)Nc1ccccc1N1CCCCC1	3.41*	7.2	·	0.401	0.175	-9.7	5352	·	i
